Results reported in ChEMBL document CHEMBL1914456, “Design, synthesis and biological evaluation of mannosyl triazoles as FimH antagonists” (Bioorg Med Chem, 2011).
In brackets after ≈: the same amount, converted by molar mass.

Legend:
[1] = target: Type 1 fimbrin D-mannose specific adhesin (Escherichia coli K-12) (UniProt P08191); assay: Ratio of compound IC50 to n-heptyl alpha-D-mannopyranoside IC50 for Escherichia coli recombinant C-terminal 6His-tagged FimH-CRD with a C-terminal thrombin cleavage site expressed in Escherichia coli HM125 assessed as inhibition of streptavidin-horseradish peroxidase conjugated TM-PAA polymer binding after 3 hrs by spectrophotometry
Chain of Type 1 fimbrin D-mannose specific adhesin (Escherichia coli K-12) (P08191 whole entry): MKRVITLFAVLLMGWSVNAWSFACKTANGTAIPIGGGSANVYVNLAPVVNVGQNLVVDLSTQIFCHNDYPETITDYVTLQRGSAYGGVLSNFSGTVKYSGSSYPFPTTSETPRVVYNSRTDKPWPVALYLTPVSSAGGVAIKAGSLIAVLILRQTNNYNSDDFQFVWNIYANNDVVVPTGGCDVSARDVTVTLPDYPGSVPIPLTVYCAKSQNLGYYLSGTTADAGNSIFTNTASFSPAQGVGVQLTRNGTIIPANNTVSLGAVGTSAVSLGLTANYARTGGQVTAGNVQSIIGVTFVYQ
In short: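 FimH-CRD-Th-6His from E. coli HM125, purified on Ni-NTA, coated at 10 µg/mL in assay buffer (20 mM HEPES, 150 mM NaCl, 1 mM CaCl2, pH 7.4) overnight at 4 °C. Wells blocked with 3% BSA for 2 h at 4 °C. Four-fold serial dilutions of compound in buffer with 5% DMSO were added with streptavidin-peroxidase-coupled TM-PAA polymer (0.5 µg/mL). Plates were incubated 3 h at 25 °C, 350 rpm. ABTS was developed 4 min, stopped with 2% oxalic acid, and read at 415 nm. Each compound was run in duplicate and repeated at least twice. IC50 is the concentration that halves maximal specific TM-PAA binding. rIC50 is compound IC50 divided by the IC50 of n-heptyl α-D-mannopyranoside run on the same plate.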

[2] = Thermodynamic solubility of the compound at pH 6.5 after 24 hrs by shake flask method using LC-MS analysis; assay type: physicochemical; conditions: buffer, read-out: Therm_solubility
In short: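 1 mg solid shaken in 250 µL 50 mM phosphate buffer, pH 6.5: sonicated 15 min, shaken at 600 rpm and 25 °C for 2 h, then left 24 h. pH measured, then filtered by centrifugation. Filtrate diluted and quantified by LC-MS against a six-point calibration from 0.1 to 10 µg/mL.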

[3] = target: Type 1 fimbrin D-mannose specific adhesin (Escherichia coli K-12, UniProt P08191); assay: Antagonist activity at Escherichia coli recombinant C-terminal 6His-tagged FimH-CRD with a C-terminal thrombin cleavage site expressed in Escherichia coli HM125 assessed as inhibition of streptavidin-horseradish peroxidase conjugated TM-PAA polymer binding after 3 hrs by spectrophotometry
Chain of Type 1 fimbrin D-mannose specific adhesin (P08191 whole entry): as above
In short: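 Plates coated overnight at 4 °C with 10 µg/mL FimH-CRD-Th-6His in 20 mM HEPES, 150 mM NaCl, 1 mM CaCl2, pH 7.4, then blocked with 3% BSA for 2 h at 4 °C. Fourfold serial dilutions in buffer with 5% DMSO plus 0.5 µg/mL streptavidin-peroxidase TM-PAA polymer, 3 h at 25 °C. ABTS for 4 min, stopped with oxalic acid, OD 415 nm. Duplicates, repeated at least twice; n-heptyl α-D-mannoside on each plate; IC50 from curve fit.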

[4] = Permeability of the compound assessed as membrane retention at pH 5 to 7.4 after 16 hrs by PAMPA assay; assay type: ADME; conditions: pH 5, 16 h
In short: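 PAMPA sandwich: donor wells with compound solution, acceptor filter impregnated with GIT-0 lipid and filled with acceptor sink buffer. Incubated undisturbed for 16 h. Donor and acceptor samples quantified by UV spectroscopy and LC-MS; log Pe and membrane retention calculated from these.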

[5] = Octanol-phosphate buffer distribution coefficient, log D of the compound at pH 7.4 after 2 hrs by shake flask method using LC-MS analysis; assay type: physicochemical
In short: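 Miniaturized shake flask. Phosphate buffer (0.1 M, pH 7.4) and 1-octanol mutually saturated. Analyte at 1 µM in buffer, overlaid with octanol at two volume ratios chosen by ALOGPS-predicted logP, three determinations per ratio.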

[6] = Antagonist activity at Escherichia coli […] FimH assessed as disaggregation of microorganism from guinea pig erythrocytes measured for 1400 secs by aggregometry; assay type: functional
In short: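 E. coli UTI89 and guinea pig erythrocytes (separated on Histopaque), each adjusted to OD600 of 4 (1.9 × 10⁸ CFU/mL and 2.2 × 10⁶ cells/mL). Aggregation read as optical density at 740 nm, 37 °C, stirring at 1000 rpm. Instrument calibrated with protein-poor plasma in PBS as 100% and protein-rich plasma with erythrocytes as 0%. Triplicates; IC50 from area under the disaggregation curve.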

Escherichia coli = assay: Ratio of compound IC50 to n-heptyl alpha-D-mannopyranoside IC50 for Escherichia coli […] FimH assessed as disaggregation of microorganism from guinea pig erythrocytes measured for 1400 secs by aggregometry

SMILES	Ratio IC50 [1]	solubility thermodynamic at 24 h [2] [µg/mL]	IC50 [3] [nM]	R% [4]	logD at 2 h [5]	IC50 [6]	Ratio IC50 (Escherichia coli)	IC50 ([6]; read-out: IC50) [nM]
O=C([O-])c1cccc(-n2cc(CO[C@H]3O[C@H](CO)[C@@H](O)[C@H](O)[C@@H]3O)nn2)c1.[Na+]	4.5	> 3000	296					
OC[C@H]1O[C@H](n2cc(-c3cccc(Cl)c3)nn2)[C@@H](O)[C@@H](O)[C@@H]1O	5.1	705 (≈ 2.06 mM)	331	13.2%	1.22			
O=C([O-])c1cncc(-n2cc(CO[C@H]3O[C@H](CO)[C@@H](O)[C@H](O)[C@@H]3O)nn2)c1.[Na+]	2.6	> 3000	169					
COc1ccc(-n2cc(CO[C@H]3O[C@H](CO)[C@@H](O)[C@H](O)[C@@H]3O)nn2)cc1	2.5	2600 (≈ 7.08 mM)	161	7.9%	-0.05			
OC[C@H]1O[C@H](Cn2cc(-c3ccccc3)nn2)[C@@H](O)[C@@H](O)[C@@H]1O	8.5	> 3000	560	7.8%	-0.36			
OC[C@H]1O[C@H](OCc2cn(-c3ccc(F)cc3)nn2)[C@@H](O)[C@@H](O)[C@@H]1O	11.9	> 3000	778	4.6%	-0.15			
OC[C@H]1O[C@H](Cn2cc(-c3cccnc3)nn2)[C@@H](O)[C@@H](O)[C@@H]1O	5.1	1880 (≈ 5.82 mM)	333	impermeable	< -1.5	Not Active		
OC[C@H]1O[C@H](n2cc(-c3ccc(C(F)(F)F)cc3)nn2)[C@@H](O)[C@@H](O)[C@@H]1O	2.2	159 (≈ 0.424 mM)	144	17.2%	1.45		3.2	249000
CO[C@H]1O[C@H](CO)[C@@H](O)[C@H](O)[C@@H]1O	29		1900					
COc1cccc(Cn2cc(CCO[C@H]3O[C@H](CO)[C@@H](O)[C@H](O)[C@@H]3O)nn2)c1	3.5	> 3000	229	11.8%	< -1			
Cc1ccc(-c2cn([C@H]3O[C@H](CO)[C@@H](O)[C@H](O)[C@@H]3O)nn2)cc1	3.8	445 (≈ 1.38 mM)	248	11.5%	0.91		3.7	289000
OC[C@H]1O[C@H](Cn2cc(-c3ccc(C(F)(F)F)cc3)nn2)[C@@H](O)[C@@H](O)[C@@H]1O	3	525 (≈ 1.35 mM)	194	impermeable	1.07	Not Active		
OC[C@H]1O[C@H](OCc2cn(C34CC5CC(CC(C5)C3)C4)nn2)[C@@H](O)[C@@H](O)[C@@H]1O	2.1	> 3000	135	9.8%	0.07			
COc1ccc(Cn2cc(CO[C@H]3O[C@H](CO)[C@@H](O)[C@H](O)[C@@H]3O)nn2)cc1	7.8	> 3000	511	3.1%	-0.4			
OC[C@H]1O[C@H](n2cc(-c3cccnc3)nn2)[C@@H](O)[C@@H](O)[C@@H]1O	3.3	1380 (≈ 4.47 mM)	216	10.3%	-1.04			
Cc1ccc(-c2cn(C[C@H]3O[C@H](CO)[C@@H](O)[C@H](O)[C@@H]3O)nn2)cc1	8.6	1490 (≈ 4.44 mM)	565	6.3%	0.23			

SMILES	Ratio IC50 [1]	solubility thermodynamic at 24 h [2] [µg/mL]	IC50 [3] [nM]	R% [4]	logD at 2 h [5]	IC50 [6]	Ratio IC50 (Escherichia coli)	IC50 ([6]; read-out: IC50) [nM]
O=C([O-])c1ccc(-n2cc(CO[C@H]3O[C@H](CO)[C@@H](O)[C@H](O)[C@@H]3O)nn2)cc1.[Na+]	3.2	> 3000	207					
Nc1ccc(-n2cc(CO[C@H]3O[C@H](CO)[C@@H](O)[C@H](O)[C@@H]3O)nn2)cc1	6.4	> 2000	420	4%	0.2		3.9	299000
CCCCCCCO[C@H]1O[C@H](CO)[C@@H](O)[C@H](O)[C@@H]1O		> 3000	65.6	21%	1.65		1	
OC[C@H]1O[C@H](Cn2cc(-c3cccc(Cl)c3)nn2)[C@@H](O)[C@@H](O)[C@@H]1O	9.7	> 3000	639	impermeable	0.68			
O=[N+]([O-])c1ccc(-n2cc(CO[C@H]3O[C@H](CO)[C@@H](O)[C@H](O)[C@@H]3O)nn2)cc1	6.1	2600 (≈ 6.8 mM)		4.9%	-0.16			
OC[C@H]1O[C@H](OCc2cn(-c3ccncc3)nn2)[C@@H](O)[C@@H](O)[C@@H]1O	1.1	> 3000	70	9.2%	0.24	Not Active		
OC[C@H]1O[C@H](OCCc2cn(-c3ccc(F)cc3)nn2)[C@@H](O)[C@@H](O)[C@@H]1O	3	> 3000	196	4%	-0.21		2.8	216000
OC[C@H]1O[C@H](OCCc2cn(-c3ccncc3)nn2)[C@@H](O)[C@@H](O)[C@@H]1O	2.3	> 3000	153	4.3%	< -1.5		3.6	277000
OC[C@H]1O[C@H](n2cc(-c3ccccc3)nn2)[C@@H](O)[C@@H](O)[C@@H]1O	3.8	> 3000		6.4%	0.21			
OC[C@H]1O[C@H](OCc2cn(Cc3ccccc3)nn2)[C@@H](O)[C@@H](O)[C@@H]1O	10.2	> 3000	667	3%	-0.33			
OC[C@H]1O[C@H](OCc2cn(-c3cccc(F)c3)nn2)[C@@H](O)[C@@H](O)[C@@H]1O	5.3	> 3000	348	5.4%	0.18			
O=[N+]([O-])c1ccc(-n2cc(CCO[C@H]3O[C@H](CO)[C@@H](O)[C@H](O)[C@@H]3O)nn2)cc1	1.7	> 3000	112	2.9%	-0.3			
OC[C@H]1O[C@H](n2cc(COc3ccccc3)nn2)[C@@H](O)[C@@H](O)[C@@H]1O	7.5	> 3000	493	5.5%	-0.18			
COc1cccc(Cn2cc(CO[C@H]3O[C@H](CO)[C@@H](O)[C@H](O)[C@@H]3O)nn2)c1	6.9	> 3000	452	4%	-0.38			
OC[C@H]1O[C@H](Cn2cc(COc3ccccc3)nn2)[C@@H](O)[C@@H](O)[C@@H]1O	5		327	impermeable	-0.83			
